Published values of several laboratories.
Protocols differ between the studies behind these lines.
Target: Ephrin type-A receptor 3 (EPHA3, Homo sapiens, UniProt P29320)
Sequence (P29320 21-983, as in one of the studies): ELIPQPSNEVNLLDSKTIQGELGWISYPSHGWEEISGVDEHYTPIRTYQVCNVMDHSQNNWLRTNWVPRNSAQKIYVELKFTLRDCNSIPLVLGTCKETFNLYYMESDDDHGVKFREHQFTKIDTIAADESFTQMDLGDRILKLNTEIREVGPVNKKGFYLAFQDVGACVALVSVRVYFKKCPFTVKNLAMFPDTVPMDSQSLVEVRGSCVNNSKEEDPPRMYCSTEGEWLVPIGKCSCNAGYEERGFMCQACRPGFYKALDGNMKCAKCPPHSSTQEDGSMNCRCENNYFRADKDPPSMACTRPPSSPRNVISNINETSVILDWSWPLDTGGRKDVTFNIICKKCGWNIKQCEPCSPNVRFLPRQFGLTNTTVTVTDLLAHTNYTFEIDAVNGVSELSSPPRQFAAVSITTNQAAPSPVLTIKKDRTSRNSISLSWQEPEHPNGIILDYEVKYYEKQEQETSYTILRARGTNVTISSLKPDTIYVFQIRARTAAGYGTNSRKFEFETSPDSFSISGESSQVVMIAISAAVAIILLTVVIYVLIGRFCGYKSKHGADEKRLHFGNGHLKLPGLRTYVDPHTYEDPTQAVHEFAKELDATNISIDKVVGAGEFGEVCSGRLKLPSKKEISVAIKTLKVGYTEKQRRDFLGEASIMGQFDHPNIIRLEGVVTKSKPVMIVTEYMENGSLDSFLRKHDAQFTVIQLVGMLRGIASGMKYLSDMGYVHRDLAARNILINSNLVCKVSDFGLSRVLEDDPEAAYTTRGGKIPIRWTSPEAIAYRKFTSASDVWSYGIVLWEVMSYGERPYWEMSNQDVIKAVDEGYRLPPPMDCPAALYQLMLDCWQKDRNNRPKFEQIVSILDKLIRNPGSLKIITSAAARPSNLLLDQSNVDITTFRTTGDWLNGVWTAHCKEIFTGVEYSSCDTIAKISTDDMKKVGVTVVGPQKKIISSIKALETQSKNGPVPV

F[C@@H]1CCN(c2nccc(-c3cnn4ncccc34)n2)C1 — remaining binding (binding; 1 µM): 90%
FC(F)(F)Oc1cccc(-c2cnc3ccc(-c4ccncc4)nn23)c1 — remaining binding (cell-free assay, competition with immobilised ligand; 5 µM): 76%
COc1cnc(Nc2cccc(S(N)(=O)=O)c2)nc1N1CCN(c2ccccc2)CC1 — remaining binding (binding, competition with immobilised ligand; 1 µM): 73%
O=C(c1ccc(Nc2ncc(Cl)c(-c3cc4ccccc4s3)n2)cc1)N1CCC(N2CCCC2)CC1 — remaining binding (binding, competition with immobilised ligand; 1 µM): 84%
CN(C)c1ncc(F)c(-c2cnn3ncccc23)n1 — remaining binding (binding; 1 µM): 100%
CCN1CCN(Cc2ccc(C(=O)Nc3ccc(C)c(Oc4ccc5c(c4)CC(=O)N5)c3)cc2C(F)(F)F)CC1 — remaining binding (binding, competition with immobilised ligand; 1 µM): 76%
C[C@H](NC(=O)c1cnc2n1[C@](C)(Cc1ccc(C#N)cc1)C(=O)N2c1cc(Cl)c(F)c(Cl)c1)C(=O)NC1(c2ccccn2)CC1 — remaining binding (cell-free assay, competition with immobilised ligand; 1 µM): 88%
O=C(Nc1c[nH]nc1C(=O)NC1CCNCC1)c1cc(F)cc(F)c1 — remaining binding (binding, competition with immobilised ligand; 1 µM): 100%
CC1=C(C#N)[C@@H](c2ccc3[nH]nc(C)c3c2)C(C#N)=C(c2ccc(Cl)cc2)N1 — remaining binding (cell-free assay, competition with immobilised ligand; 1 µM): 100%
CN(C)c1nccc(-c2cnc3ncccn23)n1 — remaining binding (binding; 1 µM): 100%
C[C@@H](c1ccc(-n2cnc3c(N)ncnc32)cc1)N1CCc2nn(C)c(Cc3ccccc3)c2C1=O — remaining binding (binding, competition with immobilised ligand; 0.1 µM): 83%
Cc1nc(C2CCN(C(=O)c3ccc(OC(F)(F)F)cc3N)CC2)c2ncc(N3CCN(C)CC3)cc2n1 — remaining binding (cell-free assay, competition with immobilised ligand; 1 µM): 92%
CN(CCCC(F)(F)F)c1nccc(-c2cnn3ncccc23)n1 — remaining binding (binding; 1 µM): 100%
O=C(c1ccc(Nc2ncc(Cl)c(-c3ccc(Cl)s3)n2)cc1)N1CCC(N2CCCC2)CC1 — remaining binding (binding, competition with immobilised ligand; 1 µM): 68%
CC(=O)Nc1c(C(C)=O)c(=O)n(C)c2nc(-c3ccc(Cl)cc3Cl)c(-c3ccc(Cl)cc3)cc12 — remaining binding (cell-free assay, competition with immobilised ligand; 1 µM): 100%
N[C@H]1CCN(c2nccc(-c3cnn4ncccc34)n2)C1 — remaining binding (binding; 1 µM): 98%
Cn1nc(C(=O)NCc2ccc(C(=O)O)cc2)cc1-c1ccc2[nH]ccc2c1 — remaining binding (cell-free assay, competition with immobilised ligand; 0.1 µM): 89%
C[C@@H]1CCN(c2nccc(-c3cnn4ncccc34)n2)C1 — remaining binding (binding; 1 µM): 61%
CN1CCN(c2cnc3c(C4CCN(C(=O)c5ccc(OC(F)(F)F)cc5N)CC4)ncnc3c2)CC1 — remaining binding (cell-free assay, competition with immobilised ligand; 1 µM): 100%
O=C(c1ccc(Nc2nccc(-c3cc4ccccc4s3)n2)cc1)N1CCC(N2CCCC2)CC1 — remaining binding (binding, competition with immobilised ligand; 1 µM): 94%
